Results reported in ChEMBL document CHEMBL3826936, “Alkyne-substituted diminazene as G-quadruplex binders with anticancer activities” (Eur J Med Chem, 2016).
Activity calls are given as the source filed them. The rule behind the calls is not given here.

Legend:
[1] = Binding affinity to 5'-FAM/3'-TAMRA labeled F21T 21-mer G-quadruplex DNA (unknown origin) assessed as change in melting temperature at 4 uM after 12 hrs by TR-FRET assay
Outline: (§1)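 Dual-labeled FAM/TAMRA oligos diluted to 800 nM in 60 mM potassium cacodylate (pH 7.2), annealed 10 min at 85 °C and cooled to room temperature. Mixed 1:1 with ligand at […] in the same buffer. Equilibrated at least 12 h at 4 °C. ΔT1/2 taken as melting temperature with minus without ligand, in triplicate, averaged.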

[2] = Stabilization of c-MYC template Pu27 mutant DNA (unknown origin) assessed as inhibition of Taq polymerase-mediated polymerization/extension of Pu27 mutant and Pu27rev oligomers at 1 to 100 uM preincubated for 6 hrs followed by Taq polymerase addition by PCR stop assay
MDA-MB-231 [3] = assay: Antiproliferative activity against human MDA-MB-231 cells after 72 hrs by WST-1 assay; type: functional; details: MDA-MB-231, 72 h
Outline: (§2)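 Cells seeded in 96-well plates the afternoon before treatment, at numbers keeping them in log-phase growth; about 18 h later, compounds semi-serially diluted in DMSO then growth medium and added. Incubation 72 h, then WST-1 added and plates read after 4 more hours at 37 °C. GI50 derived from curve fits; viability expressed relative to DMSO control.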

[4] = Binding affinity to c-MYC2345 G-quadruplex DNA (unknown origin) at 150 uM incubated for 2 hrs by 1H NMR method
MDA-MB-231 [5] = assay: Binding affinity to c-MYC G-quadruplex DNA in human MDA-MB-231 cells assessed as inhibition of c-MYC protein expression at 19.5 uM incubated for 6 hrs by Western blot analysis relative to control; type: cell-based
Outline: (§3)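 MDA-MB-231 cells, grown in DMEM with 10% heat-inactivated FBS at 37 °C and 5% CO2, exposed for 6 or 24 h; DMSO vehicle as comparator. Cells harvested, PBS-washed, lysed in RIPA with protease inhibitors. Blots probed with c-MYC antibody (1:1000) and HRP anti-rabbit IgG (1:10,000), β-actin as loading control. Densitometry given as percent of vehicle at each time point.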

[6] = target: Telomerase reverse transcriptase (Homo sapiens) (UniProt O14746); assay: Inhibition of telomerase activity in human MDA-MB-231 cells using amplifour TS primer at 12.4 uM preincubated for 72 hrs followed by primer addition measured after 30 mins by fluorescence plate reader analysis relative to control; type: cell-based
Telomerase reverse transcriptase (Homo sapiens), sequence (O14746 whole entry): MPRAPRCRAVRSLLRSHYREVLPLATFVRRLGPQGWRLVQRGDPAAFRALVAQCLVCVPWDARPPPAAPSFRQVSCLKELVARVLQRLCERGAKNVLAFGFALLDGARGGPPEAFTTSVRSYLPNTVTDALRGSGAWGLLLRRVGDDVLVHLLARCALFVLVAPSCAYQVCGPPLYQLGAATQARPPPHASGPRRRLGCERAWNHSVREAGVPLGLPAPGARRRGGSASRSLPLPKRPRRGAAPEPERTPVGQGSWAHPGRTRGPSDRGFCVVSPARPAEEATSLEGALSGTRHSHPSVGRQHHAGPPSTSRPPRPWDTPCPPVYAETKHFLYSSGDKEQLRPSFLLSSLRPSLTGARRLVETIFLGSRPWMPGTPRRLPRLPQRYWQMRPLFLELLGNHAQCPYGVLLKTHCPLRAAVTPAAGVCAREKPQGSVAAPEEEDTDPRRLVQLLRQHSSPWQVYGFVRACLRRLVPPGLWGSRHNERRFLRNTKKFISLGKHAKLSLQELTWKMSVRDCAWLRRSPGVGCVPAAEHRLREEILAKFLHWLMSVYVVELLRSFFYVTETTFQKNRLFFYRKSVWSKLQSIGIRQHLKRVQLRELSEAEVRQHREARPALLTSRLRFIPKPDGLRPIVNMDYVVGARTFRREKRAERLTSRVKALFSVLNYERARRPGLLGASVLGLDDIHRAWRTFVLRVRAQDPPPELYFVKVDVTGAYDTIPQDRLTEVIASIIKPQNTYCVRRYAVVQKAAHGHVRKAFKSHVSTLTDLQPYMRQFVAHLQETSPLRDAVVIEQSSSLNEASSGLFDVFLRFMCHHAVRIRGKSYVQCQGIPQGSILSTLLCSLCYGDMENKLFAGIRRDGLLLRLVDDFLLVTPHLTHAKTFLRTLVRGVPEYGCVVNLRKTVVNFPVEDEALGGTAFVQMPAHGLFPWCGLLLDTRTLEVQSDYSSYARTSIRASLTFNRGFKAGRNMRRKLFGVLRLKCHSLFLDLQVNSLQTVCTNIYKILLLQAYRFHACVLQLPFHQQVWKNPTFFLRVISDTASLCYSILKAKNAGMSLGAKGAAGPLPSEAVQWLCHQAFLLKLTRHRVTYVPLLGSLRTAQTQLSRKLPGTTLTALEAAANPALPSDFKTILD
Outline: (§4)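 MDA-MB-231 seeded at 2 × 10^5 cells per T-25 flask the evening before, then treated with vehicle or compound for 48 or 72 h. Harvested cells lysed in CHAPS buffer with RNase inhibitor, 30 min on ice; supernatant kept after 12,000 × g spin. TRAPeze XL fluorescence assay used 1000 cell-equivalents, 30 min at 30 °C; TPG units from product/internal-standard ratio; inhibition relative to untreated cells.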

[7] = Binding affinity to c-kit1 22-mer G-quadruplex DNA (unknown origin) at 150 uM incubated for 2 hrs by 1H NMR method
[8] = Binding affinity to 5'-FAM/3'-TAMRA labeled c-kit2 26-mer G-quadruplex DNA (unknown origin) assessed as change in melting temperature at 4 uM after 12 hrs by TR-FRET assay; outline: as §1
[9] = Antiproliferative activity against human bone marrow cells assessed as cell viability at 20 uM after 72 hrs by WST-1 assay relative to control; type: cell-based; details: read-out: Activity; outline: as §2
[10] = Stabilization of c-MYC pu27 G-quadruplex DNA (unknown origin) assessed as inhibition of Taq polymerase-mediated polymerization/extension of Pu27 and Pu27rev oligomers at 100 uM preincubated for 6 hrs followed by Taq polymerase addition by PCR stop assay
[11] = Antiproliferative activity against human MCR5A cells assessed as cell viability at 20 uM after 72 hrs by WST-1 assay relative to control; type: cell-based; details: read-out: Activity; outline: as §2
[12] = Binding affinity to 8-bp AT rich duplex DNA (unknown origin) at 150 uM incubated for 2 hrs by 1H NMR method
[13] = Stabilization of c-MYC template Pu27-13,14 mutant DNA (unknown origin) assessed as inhibition of Taq polymerase-mediated polymerization/extension of Pu27-13,14 mutant and Pu27rev oligomers at 100 uM preincubated for 6 hrs followed by Taq polymerase addition by PCR stop assay
[14] = target: Telomerase reverse transcriptase (Homo sapiens) (UniProt O14746); assay: Inhibition of telomerase activity in human MDA-MB-231 cells using amplifour TS primer at 12.4 uM preincubated for 48 hrs followed by primer addition measured after 30 mins by fluorescence plate reader analysis relative to control; type: cell-based; outline: as §4
MDA-MB-231 [15] = assay: Binding affinity to c-MYC G-quadruplex DNA in human MDA-MB-231 cells assessed as inhibition of c-MYC protein expression at 19.5 uM incubated for 24 hrs by Western blot analysis relative to control; type: cell-based; outline: as §3
[16] = Binding affinity to 5'-FAM/3'-TAMRA labeled 26-mer duplex DNA (unknown origin) assessed as change in melting temperature at 4 uM after 12 hrs by TR-FRET assay
[17] = Antiproliferative activity against human OVCAR3 cells after 72 hrs by WST-1 assay; type: functional; details: OVCAR-3, 72 h; outline: as §2
[18] = Binding affinity to 5'-FAM/3'-TAMRA labeled c-MYC 22-mer G-quadruplex DNA (unknown origin) at 4 uM in presence of 26-mer duplex DNA by TR-FRET assay
[19] = Antiproliferative activity against human PC3 cells after 72 hrs by WST-1 assay; type: functional; details: PC-3, 72 h; outline: as §2
[20] = Binding affinity to 5'-FAM/3'-TAMRA labeled c-MYC 22-mer G-quadruplex DNA (unknown origin) assessed as change in melting temperature at 4 uM after 12 hrs by TR-FRET assay; outline: as §1
[21] = Binding affinity to 5'-FAM/3'-TAMRA labeled k-RAS21R 21-mer G-quadruplex DNA (unknown origin) assessed as change in melting temperature at 4 uM after 12 hrs by TR-FRET assay; outline: as §1
MDA-MB-231 [22] = assay: Antiproliferative activity against human MDA-MB-231 cells assessed as cell viability at 20 uM after 72 hrs by WST-1 assay relative to control; type: functional; details: MDA-MB-231, 72 h, read-out: Activity; outline: as §2
[23] = Selectivity ratio of Kd for 8-bp AT rich duplex DNA (unknown origin) to Kd for wild type Bcl2 27-mer G-quadruplex DNA (unknown origin)
[24] = Stabilization of c-MYC template Pu27 mutant DNA (unknown origin) assessed as inhibition of Taq polymerase-mediated polymerization/extension of Pu27 mutant and Pu27rev oligomers at 1 to 25 uM preincubated for 6 hrs followed by Taq polymerase addition by PCR stop assay
[25] = Stabilization of c-MYC template Pu27-13,14 mutant DNA (unknown origin) assessed as inhibition of Taq polymerase-mediated polymerization/extension of Pu27-13,14 mutant and Pu27rev oligomers at 25 uM preincubated for 6 hrs followed by Taq polymerase addition by PCR stop assay
[26] = Selectivity ratio of Kd for 8-bp AT rich duplex DNA (unknown origin) to Kd for wild type c-MYC 24-mer G-quadruplex DNA (unknown origin)
[27] = Stabilization of c-MYC Pu27 G-quadruplex DNA (unknown origin) assessed as inhibition of Taq polymerase-mediated polymerization/extension of Pu27 and Pu27rev oligomers at 10 uM preincubated for 6 hrs followed by Taq polymerase addition by PCR stop assay
[28] = Binding affinity to wild type c-MYC 24-mer G-quadruplex DNA (unknown origin) by isothermal titration calorimetry
[29] = Binding affinity to wild type Bcl2 27-mer G-quadruplex DNA (unknown origin) by isothermal titration calorimetry
[30] = Binding affinity to 8-bp AT rich duplex DNA (unknown origin) by isothermal titration calorimetry
[31] = Antiproliferative activity against human PC3 cells assessed as cell viability at 20 uM after 72 hrs by WST-1 assay relative to control; type: functional; details: PC-3, 72 h, read-out: Activity; outline: as §2
MDA-MB-231 [32] = assay: Binding affinity to c-MYC G-quadruplex DNA in human MDA-MB-231 cells assessed as inhibition of c-MYC protein expression at 27.25 uM incubated for 6 hrs by Western blot analysis relative to control; type: cell-based; outline: as §3
MDA-MB-231 [33] = assay: Binding affinity to c-MYC G-quadruplex DNA in human MDA-MB-231 cells assessed as inhibition of c-MYC protein expression at 27.25 uM incubated for 24 hrs by Western blot analysis relative to control; type: cell-based; outline: as §3
[34] = target: Telomerase reverse transcriptase (Homo sapiens) (UniProt O14746); assay: Inhibition of telomerase activity in human MDA-MB-231 cells using amplifour TS primer at 11 uM preincubated for 48 to 72 hrs followed by primer addition measured after 30 mins by fluorescence plate reader analysis relative to control; type: cell-based; outline: as §4
[35] = Antiproliferative activity against human bone marrow cells after 72 hrs by WST-1 assay; type: cell-based, Bone marrow cell
Outline: (§5)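 Cells seeded the afternoon before treatment at densities giving log-phase growth; about 18 h later compounds, semi-serially diluted in DMSO then growth medium, were added. After 72 h WST-1 was added, with a further 4 h at 37 °C before plate reading. GI50 values were calculated from the curves. NBM was grown in RPMI; MCR5A was handled per ATCC.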

[36] = target: Telomerase reverse transcriptase (Homo sapiens) (UniProt O14746); assay: Inhibition of telomerase activity in human MDA-MB-231 cells using amplifour TS primer preincubated for 48 to 72 hrs followed by primer addition measured after 30 mins by fluorescence plate reader analysis relative to control; type: cell-based
Outline: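 MDA-MB-231 cells, 2 × 10⁵ per T-25 flask, were treated the next morning with vehicle or compound at 0.5×, 1×, 2× or 4× GI50. After 48 or 72 h they were lysed in CHAPS buffer with RNase inhibitor on ice for 30 min. Lysate (1000 cell-equivalents) went into a fluorescent TRAP reaction at 30 °C for 30 min. TPG units were taken against an internal standard, and inhibition was expressed relative to untreated cells.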

[37] = Antiproliferative activity against human MCR5A cells after 72 hrs by WST-1 assay; type: cell-based; outline: as §5
MDA-MB-231 [38] = assay: Cytotoxicity against human MDA-MB-231 cells assessed as reduction in cell viability at 27.25 uM after 24 hrs by […]; details: mda-mb-231, 24 h

SMILES | ΔTm [1] [°C] | inhibition [2] | GI50 (MDA-MB-231 [3]) [µM] | Activity [4] | Activity [7] | ΔTm [8] [°C] | inhibition [10] | Activity [12] | inhibition [13] | ΔTm [16] [°C] | GI50 [17] [µM] | Activity [18] | GI50 [19] [µM] | ΔTm [20] [°C] | ΔTm [21] [°C] | further results
N=C(N)c1ccc(/N=N/Nc2ccccc2C#Cc2ccc(F)cc2)cc1 | < 5 | inactive | 6.2 | Active | Active | 5.12 | Active | inactive | inactive | < 5 | 9.5 | inactive | 7.4 | 8.8 | 2.7 | inhibition (MDA-MB-231 [5]): inactive; inhibition [6]: 30%; viability at 72 h, 20 µM [9]: ≥ 75%; viability at 72 h, 20 µM [11]: ≥ 75%; inhibition [14]: 20%; inhibition (MDA-MB-231 [15]): 100%
N=C(N)c1ccc(/N=N/Nc2ccc(C(=N)N)cc2)cc1 [DIMINAZENE] | 16.6 |  |  |  |  | 11.7 |  |  |  | 6.8 | > 25 |  |  | 18.3 | 24.1 | viability at 20 µM (MDA-MB-231 [22]): ≥ 75%; Selectivity ratio [23]: 1000; inhibition [24]: Active; inhibition [25]: Active; Selectivity ratio [26]: 1000; inhibition [27]: Active; Kd [28]: 0.001 µM; Kd [29]: 0.001 µM; Kd [30]: 1 µM; viability at 20 µM [31]: ≥ 75%
N=C(N)c1ccc(/N=N/Nc2cccc(C#Cc3ccc(F)cc3)c2)cc1 | < 5 | inactive | 5.5 | Active | Active | 5.67 | Active | inactive | inactive | < 5 | 5 | inactive | 5.3 | 8.6 | 6.9 | inhibition (MDA-MB-231 [32]): 40%; inhibition (MDA-MB-231 [33]): 67%; inhibition [34]: < 50%; GI50 at 72 h [35]: 5.6 µM; inhibition [36]: Dose-dependent effect; GI50 at 72 h [37]: 8.3 µM; Activity (MDA-MB-231 [38]): Toxic
